Reference: ChEMBL document CHEMBL1149528, “4-Phenyl-4-[1H-imidazol-2-yl]-piperidine derivatives as non-peptidic selective delta-opioid agonists with potential anxiolytic/antidepressant properties. Part 2” (Bioorg Med Chem Lett, 2007)

How the values were obtained:
[1] = target: Kappa-type opioid receptor (Homo sapiens, UniProt P41145); experiment: Displacement of [3H]U-69593 from cloned human kappa opioid receptor
Mu-type opioid receptor = Mu-type opioid receptor (Homo sapiens, UniProt P35372); experiment: Displacement of [3H]DAMGO from cloned human mu opioid receptor
Chain of Mu-type opioid receptor (P35372 whole entry): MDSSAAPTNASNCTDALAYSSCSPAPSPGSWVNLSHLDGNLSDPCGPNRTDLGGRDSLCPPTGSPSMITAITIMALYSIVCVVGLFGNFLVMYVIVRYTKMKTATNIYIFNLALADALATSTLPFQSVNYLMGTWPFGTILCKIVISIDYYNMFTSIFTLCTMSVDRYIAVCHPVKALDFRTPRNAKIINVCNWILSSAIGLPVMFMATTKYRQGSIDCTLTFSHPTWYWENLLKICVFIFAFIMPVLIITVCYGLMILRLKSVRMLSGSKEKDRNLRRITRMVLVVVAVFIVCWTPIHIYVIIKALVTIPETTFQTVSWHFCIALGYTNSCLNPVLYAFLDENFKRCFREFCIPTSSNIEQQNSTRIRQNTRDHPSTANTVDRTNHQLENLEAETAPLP

[2] = target: Delta-type opioid receptor (Homo sapiens, UniProt P41143); experiment: Displacement of [3H]DPDPE from cloned human delta opioid receptor
Chain of Delta-type opioid receptor (P41143 whole entry): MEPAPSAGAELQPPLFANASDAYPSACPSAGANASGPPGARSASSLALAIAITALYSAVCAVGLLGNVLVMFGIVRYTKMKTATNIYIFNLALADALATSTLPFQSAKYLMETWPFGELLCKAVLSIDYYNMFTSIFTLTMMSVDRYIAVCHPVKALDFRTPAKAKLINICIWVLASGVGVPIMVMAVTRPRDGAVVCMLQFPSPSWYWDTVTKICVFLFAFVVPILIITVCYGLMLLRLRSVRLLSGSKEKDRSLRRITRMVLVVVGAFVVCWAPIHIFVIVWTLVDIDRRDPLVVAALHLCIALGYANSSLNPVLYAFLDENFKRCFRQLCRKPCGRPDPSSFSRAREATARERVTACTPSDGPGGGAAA

[3] = target: Opioid receptors; mu & delta (Homo sapiens) (UniProt P41143+P35372); experiment: Selectivity for delta opioid receptor over mu opioid receptor; format: protein assay
Chain of Opioid receptors; mu & delta (Homo sapiens) (P35372 whole entry, looked up): as the sequence (P35372 whole entry) above
Chain of Opioid receptors; mu & delta (Homo sapiens) (P41143 whole entry, looked up): as the sequence (P41143 whole entry) above

[4] = target: Opioid receptors; delta & kappa (Homo sapiens) (UniProt P41145+P41143); experiment: Selectivity for delta opioid receptor over kappa opioid receptor; format: protein assay
Chain of Opioid receptors; delta & kappa (Homo sapiens) (P41143 whole entry, looked up): as the sequence (P41143 whole entry) above
Chain of Opioid receptors; delta & kappa (Homo sapiens) (P41145 whole entry, looked up): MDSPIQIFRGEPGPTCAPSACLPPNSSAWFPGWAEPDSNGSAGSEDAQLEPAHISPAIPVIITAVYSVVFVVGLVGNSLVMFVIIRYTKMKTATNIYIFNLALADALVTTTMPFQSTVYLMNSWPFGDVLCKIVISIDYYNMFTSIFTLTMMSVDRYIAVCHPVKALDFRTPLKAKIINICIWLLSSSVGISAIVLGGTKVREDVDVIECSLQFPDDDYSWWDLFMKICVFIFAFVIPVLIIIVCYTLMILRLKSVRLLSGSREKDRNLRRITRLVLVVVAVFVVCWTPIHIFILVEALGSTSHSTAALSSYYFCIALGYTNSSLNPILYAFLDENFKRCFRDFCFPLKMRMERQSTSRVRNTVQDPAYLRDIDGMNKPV

Mus musculus [5] = organism: Mus musculus; experiment: Anxiolytic activity in mouse assessed as lowest active dose by neonatal ultrasonic vocalization test; format: functional
Summary of the method: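 Neonatal mice; read-out is the number and duration of ultrasonic calls. The value is the lowest dose tested that gave a statistically significant reduction in calls.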

Mus musculus [6] = organism: Mus musculus; experiment: Decrease in duration of immobility in mouse assessed as lowest active dose by tail suspension test

Chain of Kappa-type opioid receptor (P41145 whole entry): as the sequence (P41145 whole entry, looked up) above

Row | Compound | Ki [1] | Ki (Mu-type opioid receptor) | Ki [2] | Ratio Ki [3] | further results
1 | CCOC(=O)N1CCC(c2ccccc2)(c2nccn2Cc2ccc(OC)cc2)CC1 | 201 nM | > 4650 nM | – | – | –
2 | COC(=O)c1cccc(Cn2ccnc2C2(c3ccccc3)CCN(C(=O)c3ccccc3)CC2)c1 | – | > 465 nM | 85 nM | > 5.5 | –
3 | CCCOC(=O)N1CCC(c2ccccc2)(c2nccn2Cc2ccccc2)CC1 | > 4650 nM | > 465 nM | – | – | –
4 | CCC(=O)N1CCC(c2ccccc2)(c2nccn2Cc2ccccc2)CC1 | – | > 465 nM | – | – | –
5 | COCC(=O)N1CCC(c2ccccc2)(c2nccn2Cc2ccc(C(=O)OC)cc2)CC1 | 65 nM | > 4650 nM | – | – | –
6 | CCCCOC(=O)N1CCC(c2ccccc2)(c2nccn2Cc2ccccc2)CC1 | 188 nM | > 465 nM | – | – | –
7 | O=C(OC1CCCCC1)N1CCC(c2ccccc2)(c2nccn2Cc2ccccc2)CC1 | 121 nM | > 465 nM | 7.4 nM | > 63 | Ratio Ki [4]: 16
8 | CCOC(=O)N1CCC(c2ccccc2)(c2nccn2Cc2ccccn2)CC1 | – | > 465 nM | 173 nM | > 2.7 | –
9 | COCC(=O)N1CCC(c2ccccc2)(c2nccn2Cc2ccccc2)CC1 | 622 nM | > 465 nM | – | – | –
10 | CCOC(=O)N1CCC(c2ccccc2)(c2nccn2CC2CCCCC2)CC1 | – | > 465 nM | 147 nM | > 3.2 | –
11 | COC(=O)c1ccc(Cn2ccnc2C2(c3ccccc3)CCN(C(=O)c3ccccc3)CC2)cc1 | 88 nM | > 4650 nM | – | – | –
12 | CC(C)C(=O)N1CCC(c2ccccc2)(c2nccn2Cc2ccccc2)CC1 | 621 nM | > 465 nM | 48 nM | > 10 | Ratio Ki [4]: 13
13 | CCOC(=O)N1CCC(c2ccccc2)(c2nccn2Cc2ccc(O)cc2)CC1 | 108 nM | > 465 nM | – | – | –
14 | COCC(=O)N1CCC(c2ccccc2)(c2nccn2C(C)c2ccccc2)CC1 (stereo not drawn) | > 4650 nM | > 4650 nM | – | – | –
15 | CCOC(=O)N1CCC(c2ccccc2)(c2nccn2Cc2ccccc2)CC1 | – | – | – | – | Activity (Mus musculus [5]): 10 mg/kg; Activity (Mus musculus [6]): 30 mg/kg
16 | CCOC(=O)N1CCC(c2ccccc2)(c2nccn2Cc2ccc(C(=O)OC)cc2)CC1 | 25 nM | > 465 nM | – | – | –
17 | O=C(C1CC1)N1CCC(c2ccccc2)(c2nccn2Cc2ccccc2)CC1 | – | > 465 nM | 23 nM | > 20 | –
18 | O=C(c1cc(C(F)(F)F)cc(C(F)(F)F)c1)N1CCC(c2ccccc2)(c2nccn2Cc2ccccc2)CC1 | – | > 465 nM | 29 nM | > 16 | –

Row | Compound | Ki [1] | Ki (Mu-type opioid receptor) | Ki [2] | Ratio Ki [3] | further results
19 | CCOC(=O)N1CCC(c2ccccc2)(c2nccn2Cc2cccc(F)c2)CC1 | > 4650 nM | > 465 nM | – | – | –
20 | CC(C)(C)OC(=O)N1CCC(c2ccccc2)(c2nccn2Cc2ccccc2)CC1 | 84 nM | > 465 nM | – | – | –
21 | Cc1cc(C)c(C(=O)N2CCC(c3ccccc3)(c3nccn3Cc3ccccc3)CC2)c(C)c1 | – | > 4650 nM | 125 nM | > 37 | –
22 | CC(C)(C)C(=O)N1CCC(c2ccccc2)(c2nccn2Cc2ccccc2)CC1 | – | > 4650 nM | – | – | –
23 | O=C(OCc1ccccc1)N1CCC(c2ccccc2)(c2nccn2Cc2ccccc2)CC1 | 121 nM | > 465 nM | – | – | –
24 | Cc1cc(C)cc(C(=O)N2CCC(c3ccccc3)(c3nccn3Cc3ccccc3)CC2)c1 | 284 nM | > 465 nM | – | – | –
25 | O=C(c1ccccc1)N1CCC(c2ccccc2)(c2nccn2Cc2ccccc2)CC1 | 124 nM | > 4650 nM | – | – | Activity (Mus musculus [5]): < 1 mg/kg; Activity (Mus musculus [6]): 10 mg/kg
26 | CC(C)OC(=O)N1CCC(c2ccccc2)(c2nccn2Cc2ccccc2)CC1 | 201 nM | > 465 nM | – | – | –
27 | CCOC(=O)N1CCC(c2ccccc2)(c2nccn2C(C)c2ccccc2)CC1 (stereo not drawn) | 62 nM | > 465 nM | – | – | –
28 | CCOC(=O)N1CCC(c2ccccc2)(c2nccn2Cc2ccc(F)cc2)CC1 | – | > 465 nM | 51 nM | > 6.5 | –
29 | CCOC(=O)N1CCC(c2ccccc2)(c2nccn2Cc2cccc(OC)c2)CC1 | 366 nM | > 4650 nM | – | – | –
30 | CCN(CC)C(=O)c1ccc(Cn2ccnc2C2(c3ccccc3)CCN(C(=O)c3ccccc3)CC2)cc1 | – | > 4650 nM | 158 nM | > 29 | –
31 | CCOC(=O)N1CCC(c2ccccc2)(c2nccn2Cc2ccc3ccccc3c2)CC1 | 3120 nM | > 465 nM | 642 nM | > 0.7 | Ratio Ki [4]: 4.8
32 | CC(=O)N1CCC(c2ccccc2)(c2nccn2Cc2ccccc2)CC1 | 1010 nM | > 465 nM | – | – | –
33 | COC(=O)N1CCC(c2ccccc2)(c2nccn2Cc2ccccc2)CC1 | – | > 4650 nM | – | – | –
34 | CC(c1ccccc1)n1ccnc1C1(c2ccccc2)CCN(C(=O)c2ccccc2)CC1 (stereo not drawn) | 334 nM | > 4650 nM | – | – | –
35 | CCOC(=O)N1CCC(c2ccccc2)(c2nccn2C/C=C/c2ccccc2)CC1 | – | > 465 nM | 280 nM | > 1.6 | –
36 | O=C(Cc1ccccc1)N1CCC(c2ccccc2)(c2nccn2Cc2ccccc2)CC1 | – | > 465 nM | – | – | –
